Results: ChEMBL document CHEMBL1121715, “New antiarrhythmic agents. 4. 1'-(Aminoalkyl)-1,2,3,4-tetrahydronaphthalene-1-spiro-3'-pyrrolidine-2',5'-dione derivatives” (J Med Chem, 1981)

Columns and labels:
[1] = Total body clearance was measured at given dose; format: ADME
How it was run: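 Blood levels came from the iv-infused dogs, measured by GC-FID after methylene chloride extraction and heptafluorobutyryl derivatization with an internal standard. Total body clearance was total dose divided by the blood-level AUC (zero to infinity); volume of distribution was clearance divided by the elimination rate constant.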

[2] = Volume of distribution was measured at given dose of 227 uM/kg; format: ADME, organism-based; conditions: in vivo
How it was run: (§1)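 In dogs given iv infusions, blood samples were alkaline-extracted (pH 10.3) into methylene chloride and derivatized with heptafluorobutyrylimidazole. Concentrations were measured by GC-FID against an internal standard using standard curves. Clearance was total dose ÷ blood-level AUC (zero to infinity), and volume of distribution was clearance ÷ elimination rate constant.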

Canis familiaris [3] = species: Canis familiaris; assay: Nature of toxicity was expressed; A-V convulsion; format: organism-based, Canis lupus familiaris; conditions: dog, in vivo
How it was run: (§2)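 Adult female dogs (6.7–14.5 kg) had two-stage ligation of the left anterior descending coronary artery the day before testing. After control ventricular rate, % ectopic beats and mean arterial pressure were recorded, the drug (HCl salt, isotonic solution) was infused iv without anesthesia at 0.1, 0.5 or 1.0 (mg/kg)/min, mostly 0.5. Infusion continued until the arrhythmia was abolished or cardiovascular/CNS toxicity appeared. Cumulative dose is given in mmol/kg; toxicity included convulsion and P-R prolongation ≥25%.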

Canis familiaris [4] = species: Canis familiaris; assay: The dose at which toxicity was measured; 0.065; 0.0182; format: organism-based, Canis lupus familiaris; conditions: dog, in vivo; how it was run: as §2
Canis familiaris [5] = assay: Blood level was measured in anesthetized dog at 0.053 dose; format: functional, Canis lupus familiaris
Canis familiaris [6] = assay: Blood level was measured in anesthetized dog at 0.058 dose; format: functional, Canis lupus familiaris
Canis familiaris [7] = species: Canis familiaris; assay: Toxicity of blood level was measured; format: organism-based, Canis lupus familiaris; conditions: dog, in vivo
How it was run: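 In coronary-ligated conscious dogs under iv infusion, blood was sampled at toxicity. Drug was extracted with methylene chloride at pH 10.3 (ammonium citrate/ammonia) with another analogue as internal standard, then derivatized with heptafluorobutyrylimidazole. Assay was GC-FID on 3% JXR, quantified from drug/internal standard peak-height ratio against standard curves; results in μmol/mL.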

Canis familiaris [8] = assay: Blood level was measured in anesthetized dog at 0.015 dose; format: functional, Canis lupus familiaris
Canis familiaris [9] = assay: Blood level was measured in anesthetized dog at 0.018 dose; format: functional, Canis lupus familiaris
Canis familiaris [10] = assay: Blood level was measured in anesthetized dog at 0.023 dose; format: functional, Canis lupus familiaris
Canis familiaris [11] = assay: Blood level was measured in anesthetized dog at 0.038 dose; format: functional, Canis lupus familiaris
Canis familiaris [12] = assay: % ectopic beats was measured in anesthetized dog at 0.015 dose; format: functional, Canis lupus familiaris, Heart; conditions: in the assay text read “unanesthetized” for “anesthetized”
How it was run: (§3)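 Adult female dogs (6.7–14.5 kg) had the left anterior descending coronary artery ligated in two stages the day before testing. Dogs were unanesthetized. Ectopic beats (% of ventricular rate) and mean arterial pressure were read at maximal antiarrhythmic effect against the cumulative dose.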

Canis familiaris [13] = assay: % ectopic beats was measured in anesthetized dog at 0.018 dose; format: functional, Canis lupus familiaris, Heart; conditions: in the assay text read “unanesthetized” for “anesthetized”; how it was run: as §3
Canis familiaris [14] = assay: % ectopic beats was measured in anesthetized dog at 0.023 dose; format: functional, Canis lupus familiaris, Heart; conditions: in the assay text read “unanesthetized” for “anesthetized”; how it was run: as §3
Canis familiaris [15] = assay: % ectopic beats was measured in anesthetized dog at 0.038 dose; format: functional, Canis lupus familiaris, Heart; conditions: in the assay text read “unanesthetized” for “anesthetized”; how it was run: as §3
Canis familiaris [16] = assay: % ectopic beats was measured in anesthetized dog at 0.053 dose; format: functional, Canis lupus familiaris, Heart; conditions: in the assay text read “unanesthetized” for “anesthetized”; how it was run: as §3
Canis familiaris [17] = species: Canis familiaris; assay: The Maximum dose of the Compound; format: functional, Canis lupus familiaris; how it was run: as §2
Canis familiaris [18] = species: Canis familiaris; assay: The Maximum dose of the compound; format: functional, Canis lupus familiaris; how it was run: as §2
Canis familiaris [19] = assay: MABP value was measured in anesthetized dog at 0.015 dose; format: functional, Canis lupus familiaris; conditions: in the assay text read “unanesthetized dog” for “anesthetized dog”; how it was run: as §3
Canis familiaris [20] = assay: MABP value was measured in anesthetized dog at 0.018 dose; format: functional, Canis lupus familiaris; conditions: in the assay text read “unanesthetized dog” for “anesthetized dog”; how it was run: as §3
Canis familiaris [21] = assay: MABP value was measured in anesthetized dog at 0.023 dose; format: functional, Canis lupus familiaris; conditions: in the assay text read “unanesthetized dog” for “anesthetized dog”; how it was run: as §3
Canis familiaris [22] = assay: MABP value was measured in anesthetized dog at 0.038dose; format: functional, Canis lupus familiaris; conditions: in the assay text read “unanesthetized dog” for “anesthetized dog”; how it was run: as §2
Canis familiaris [23] = assay: MABP value was measured in anesthetized dog at 0.053 dose; format: functional, Canis lupus familiaris; conditions: in the assay text read “unanesthetized dog” for “anesthetized dog”; how it was run: as §2
Canis familiaris [24] = assay: MABP value was measured in anesthetized dog at 0.058 dose; format: functional, Canis lupus familiaris; conditions: in the assay text read “unanesthetized dog” for “anesthetized dog”; how it was run: as §2
Canis familiaris [25] = assay: Ventricular rate was measured in anesthetized dog at 0.015 dose; format: functional, Canis lupus familiaris, Heart; conditions: in the assay text read “unanesthetized dog” for “anesthetized dog”; how it was run: as §2
Canis familiaris [26] = assay: Ventricular rate was measured in anesthetized dog at 0.018 dose; format: functional, Canis lupus familiaris, Heart; conditions: in the assay text read “unanesthetized dog” for “anesthetized dog”; how it was run: as §2
Canis familiaris [27] = assay: Ventricular rate was measured in anesthetized dog at 0.038 dose; format: functional, Canis lupus familiaris, Heart; conditions: in the assay text read “unanesthetized dog” for “anesthetized dog”; how it was run: as §2
Canis familiaris [28] = assay: Ventricular rate was measured in anesthetized dog at 0.053 dose; format: functional, Canis lupus familiaris, Heart; conditions: in the assay text read “unanesthetized dog” for “anesthetized dog”; how it was run: as §2
Canis familiaris [29] = assay: Ventricular rate was measured in anesthetized dog at 0.058 dose; format: functional, Canis lupus familiaris, Heart; conditions: in the assay text read “unanesthetized” for “anesthetized”
How it was run: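 Adult female dogs (6.7–14.5 kg) had ventricular arrhythmias from two-stage ligation of the left anterior descending coronary artery the day before. Ventricular rate (bpm) was read at maximal antiarrhythmic effect against cumulative dose.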

Canis familiaris [30] = assay: Ventricular rate was measured in anesthetized dog at 0.023 dose; format: functional, Canis lupus familiaris, Heart; conditions: in the assay text read “unanesthetized” for “anesthetized”; how it was run: as §2
Mus musculus [31] = species: Mus musculus; assay: Percentage toxicity measured as ataxia.; format: organism-based; conditions: in vivo
How it was run: (§4)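 Mice (groups of 10) were dosed sc with drug in 0.9% saline and watched for 20 min for overt toxicity (ataxia, convulsions, loss of righting reflex, death) before chloroform exposure.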

[32] = Percentage toxicity measured as death of mice.; format: organism-based; design: concentration or dose not given beside the values; conditions: mouse, in vivo; read-out: Death
Mus musculus [33] = species: Mus musculus; assay: Percentage toxicity measured as loss of righting reflex.; format: organism-based; conditions: in vivo; how it was run: as §4
Mus musculus [34] = assay: Protection against chloroform induced arrhythmias was measured in mice after sc administration at given dose; format: functional
How it was run: (§5)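 Groups of 10 unanesthetized mice got sc injection of drug in 0.9% saline. After 20 min observation they were placed one by one in chloroform-vapor-saturated air. When breathing stopped, the thorax was opened and the heart inspected by eye; coordinated ventricular contractions counted as protected.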

Mus musculus [35] = assay: Protection against chloroform induced arrhythmias in mice after subcutaneous administration at 100 mg/kg dose.; format: functional; how it was run: as §5
[36] = Volume of distribution was measured at given dose of 83 umol/kg; format: ADME, organism-based; conditions: in vivo; how it was run: as §1
Mus musculus [37] = species: Mus musculus; assay: Percentage toxicity measured as convulsions.; format: organism-based; conditions: in vivo; how it was run: as §4
[38] = Maximal concentration in dogs after intravenous administration; conditions: dog, in vivo
Canis familiaris [39] = assay: as above; conditions: dog, in vivo
Canis familiaris [40] = assay: % ectopic beats was measured in unanesthetized dog at 0.058 dose

Which ClB [1] does the source give for CN(C)CCCCN1C(=O)CC2(CCCc3ccc(O)cc32)C1=O (stereo unspecified) here?
Its ClB is 17.5 mL/min/kg.

And the clearance ([1]; ClB)?
The clearance was 31.6 mL/min/kg.

What about the Vd [2] of the same molecule?
Its Vd is 3.35 L/kg.

What about the Nature (Canis familiaris [3]) of the same molecule?
The Nature was “A-V convulsion”.

What about the Dose (Canis familiaris [4]) of the same molecule?
Its Dose is “A-V convulsion”.

What about the Blood level (Canis familiaris [5]) of the same molecule?
Its Blood level is 0.028 uM ml-1.

And the Blood level (Canis familiaris [6])?
Its Blood level is 0.017 uM ml-1.

What about the Blood level (Canis familiaris [7]) of the same molecule?
The Blood level was 12 µM.

And the Blood level (Canis familiaris [8])?
The Blood level was 0.024 uM ml-1.

And the Blood level (Canis familiaris [9])?
Its Blood level is 0.022 uM ml-1.

And the Blood level (Canis familiaris [10])?
The Blood level was 0.02 uM ml-1.

What about the Blood level (Canis familiaris [11]) of the same molecule?
Its Blood level is 0.023 uM ml-1.

And the Etopic beats (Canis familiaris [12])?
The Etopic beats was 0%.

What about the Etopic beats (Canis familiaris [13]) of the same molecule?
Its Etopic beats is 1%.

And the Etopic beats (Canis familiaris [14])?
The Etopic beats was 93%.

And the Etopic beats (Canis familiaris [15])?
The Etopic beats was 0%.

And the Etopic beats (Canis familiaris [16])?
The Etopic beats was 3%.

What about the Dose (Canis familiaris [17]) of the same molecule?
Its Dose is 83 µM/kg.

What about the Dose (Canis familiaris [18]) of the same molecule?
The Dose was 227 µM/kg.

What about the MABP (Canis familiaris [19]) of the same molecule?
The MABP was 85 mmHg.

What about the MABP (Canis familiaris [20]) of the same molecule?
The MABP was 120 mmHg.

What about the MABP (Canis familiaris [21]) of the same molecule?
Its MABP is 110 mmHg.

And the MABP (Canis familiaris [22])?
The MABP was 105 mmHg.

What about the MABP (Canis familiaris [23]) of the same molecule?
The MABP was 135 mmHg.

And the MABP (Canis familiaris [24])?
Its MABP is 95 mmHg.

What about the Ventricular rate (Canis familiaris [25]) of the same molecule?
Its Ventricular rate is 165 beats min-1.

What about the Ventricular rate (Canis familiaris [26]) of the same molecule?
The Ventricular rate was 150 beats min-1.

What about the Ventricular rate (Canis familiaris [27]) of the same molecule?
Its Ventricular rate is 171 beats min-1.

What about the Ventricular rate (Canis familiaris [28]) of the same molecule?
Its Ventricular rate is 183 beats min-1.

And the Ventricular rate (Canis familiaris [29])?
The Ventricular rate was 171 beats min-1.

And the Ventricular rate (Canis familiaris [30])?
The Ventricular rate was 138 beats min-1.

What about the Ataxia (Mus musculus [31]) of the same molecule?
The Ataxia was 0%.

What about the mortality [32] of the same molecule?
The mortality was 0%.

And the “Loss of righting reflex” value (Mus musculus [33])?
Its value is 0%.

What about the ED50 (Mus musculus [34]) of the same molecule?
The ED50 was 160 µmol/kg.

And the Protection (Mus musculus [35])?
Its Protection is 100%.

And the Vd [36]?
Its Vd is 3.02 L/kg.

And the Convulsion (Mus musculus [37])?
The Convulsion was 0%.

What about the Cmax [38] of the same molecule?
Its Cmax is 37 µM.

And the Cmax (Canis familiaris [39])?
The Cmax was 30 µM.

And the Ectopic beats (Canis familiaris [40])?
The Ectopic beats was 4%.
